Test results published in ChEMBL document CHEMBL1156912, “Subtlety of the structure-affinity and structure-efficacy relationships around a nonpeptide oxytocin receptor agonist” (J Med Chem, 2010).
Activity calls are given as the source filed them. No cut-off for these calls is given here.

Tests used:
Oxytocin receptor [1] = target: T1, Oxytocin receptor (Homo sapiens, UniProt P30559); test: Displacement of [3H]AVP from human oxytocin receptor expressed in CHO cells; type: cell-based
T1 sequence (P30559 whole entry): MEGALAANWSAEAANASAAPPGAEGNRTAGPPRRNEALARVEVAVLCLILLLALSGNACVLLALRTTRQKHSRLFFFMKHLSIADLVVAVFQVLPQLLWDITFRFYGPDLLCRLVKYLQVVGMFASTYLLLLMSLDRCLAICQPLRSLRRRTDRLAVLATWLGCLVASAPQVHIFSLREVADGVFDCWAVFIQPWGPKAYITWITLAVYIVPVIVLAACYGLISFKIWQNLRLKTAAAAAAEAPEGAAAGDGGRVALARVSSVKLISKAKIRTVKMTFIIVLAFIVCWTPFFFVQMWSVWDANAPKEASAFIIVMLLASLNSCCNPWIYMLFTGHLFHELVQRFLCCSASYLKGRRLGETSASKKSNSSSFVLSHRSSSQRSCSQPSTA
Outline: (§1)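 Membranes came from CHO cells stably expressing the human receptor; OT-R and V1a-R cells were treated overnight with 5 mM butyrate. Membrane protein was 10–15 μg (OT, V1a) or 5 μg (V2), incubated 30 min at 30 °C in 50 mM Tris-HCl, 5 mM MgCl2, 1 mg/mL BSA, pH 7.4, with 1–2 nM [3H]AVP and competitor 0.1 pM–100 μM. Nonspecific binding: 10 μM AVP. Filtration, then Ki via Cheng–Prusoff. Mean ± SEM of ≥3 experiments in triplicate.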

[2] = target: T2, Oxytocin receptor (Homo sapiens) (UniProt P30559); test: Activity at human oxytocin receptor expressed in CHO cells assessed as inositol phosphate accumulation at 1 uM; type: functional, cell-based
T2 sequence (whole entry): T1 sequence (P30559 whole entry)
Outline: (§2)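 Agonist mode on CHO cells stably expressing human OT receptor: 30 min at 37 °C with ligand, 10 fM–100 μM, ≤1% final DMSO. IP1 accumulation was read by IP-One HTRF, ΔF from the 665/620 ratio. K_act is the EC50 from the sigmoidal fit. Emax is % of the 1 μM OT maximal response. Single-concentration lines are % of OT maximum, n = 2. Mean of ≥3 experiments in triplicate.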

[3] = target: T2, Oxytocin receptor (Homo sapiens); test: Activity at human oxytocin receptor expressed in CHO cells assessed as inhibition of agonist-induced inositol phosphate accumulation; type: functional, cell-based
Oxytocin receptor [4] = target: T1, Oxytocin receptor; test: Activity at human oxytocin receptor expressed in CHO cells by NFAT-luciferase gene reporter assay; type: cell-based
Vasopressin V1a receptor [5] = target: T3, Vasopressin V1a receptor (Homo sapiens, UniProt P37288); test: Displacement of [3H]AVP from human vasopressin V1a receptor expressed in CHO cells; type: cell-based; outline: as §1
Target sequence in this assay (P37288 whole entry): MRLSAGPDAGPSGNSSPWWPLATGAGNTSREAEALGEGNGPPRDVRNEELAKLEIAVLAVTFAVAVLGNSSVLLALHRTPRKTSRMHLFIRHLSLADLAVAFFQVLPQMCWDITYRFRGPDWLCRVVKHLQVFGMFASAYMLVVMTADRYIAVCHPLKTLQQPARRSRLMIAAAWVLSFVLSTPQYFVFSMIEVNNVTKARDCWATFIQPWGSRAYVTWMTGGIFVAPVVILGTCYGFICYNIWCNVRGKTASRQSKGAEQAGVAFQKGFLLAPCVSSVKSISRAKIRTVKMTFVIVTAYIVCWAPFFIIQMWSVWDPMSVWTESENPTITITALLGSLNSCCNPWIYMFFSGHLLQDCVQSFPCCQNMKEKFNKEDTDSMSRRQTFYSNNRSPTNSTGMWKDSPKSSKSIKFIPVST

Vasopressin V1a receptor [6] = target: T3, Vasopressin V1a receptor; test: Activity at human vasopressin V1a receptor expressed in CHO cells assessed as inositol phosphate accumulation at 1 uM; type: functional, cell-based
Outline: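 Human V1a-expressing CHO cells, 80000 cells/well, exposed to ligand for 30 min at 37 °C. IP1 was measured by HTRF IP-One. EC50 (K_act) from the dose–response curve. Emax is relative to the 1 μM AVP maximum. Weak responses are reported as % of AVP maximum at 1 μM ligand.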
Target sequence in this assay (P37288 whole entry, looked up): as the sequence (P37288 whole entry) above

Vasopressin V2 receptor [7] = target: T4, Vasopressin V2 receptor (Homo sapiens, UniProt P30518); test: Displacement of [3H]AVP from human vasopressin V2 receptor expressed in CHO cells; type: cell-based; outline: as §1
Vasopressin V2 receptor [8] = target: T4, Vasopressin V2 receptor; test: Activity at human vasopressin V2 receptor expressed in CHO cells assessed as cAMP accumulation; type: functional, cell-based
Outline: (§3)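 V2-R agonism in CHO cells at 1000 cells/well, stimulated 30 min at 37 °C in D-MEM containing 0.1 mM Ro-20-1724 and 1 mg/mL BSA. cAMP was read by cAMP dynamic 2 HTRF. K_act from the sigmoidal fit. Emax is % of the 0.1 μM AVP response. Single-concentration values are % of AVP maximum.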

Vasopressin V2 receptor [9] = target: T4, Vasopressin V2 receptor; test: Activity at human vasopressin V2 receptor expressed in CHO cells assessed as cAMP accumulation at 1 uM; type: functional, cell-based; outline: as §3
Vasopressin V1a receptor [10] = target: T3, Vasopressin V1a receptor; test: Activity at human vasopressin V1a receptor expressed in CHO cells by NFAT-luciferase gene reporter assay; type: cell-based
Target sequence in this assay (P37288 whole entry): as above

Vasopressin V1a receptor [11] = target: T3, Vasopressin V1a receptor; test: Activity at human vasopressin V1a receptor expressed in CHO cells assessed as inhibition of agonist-induced inositol phosphate accumulation at 1 uM; type: functional, cell-based; parameters: scale not given: the % may be the effect or the level left
Outline: (§4)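 Human V1a receptor in stably transfected CHO cells, seeded at 80000 cells/well overnight. Cells were preincubated 10 min at 37 °C with ligand (10 fM–100 μM, ≤1% final DMSO), then challenged with 2 nM AVP for 30 min. IP1 was read by IP-One HTRF. K_inact was derived by Cheng–Prusoff-type correction using AVP K_act 1.20 nM. Fixed-concentration lines are % inhibition, n = 2.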
Target sequence in this assay (P37288 whole entry, looked up): as the sequence (P37288 whole entry) above

Vasopressin V2 receptor [12] = target: T4, Vasopressin V2 receptor; test: Activity at human vasopressin V2 receptor expressed in CHO cells assessed as inhibition of agonist-induced cAMP accumulation at 1 uM; type: functional, cell-based
Vasopressin V2 receptor [13] = target: T4, Vasopressin V2 receptor; test: Activity at human vasopressin V2 receptor expressed in CHO cells by cAMP dynamic 2 assay
[14] = target: T2, Oxytocin receptor (Homo sapiens); test: Activity at human oxytocin receptor expressed in CHO cells assessed as inhibition of agonist-induced inositol phosphate accumulation at 10 uM; type: functional, cell-based
[15] = target: T2, Oxytocin receptor (Homo sapiens); test: Activity at human oxytocin receptor expressed in CHO cells assessed as inhibition of agonist-induced inositol phosphate accumulation at 1 uM; type: functional, cell-based; parameters: scale not given: the % may be the effect or the level left
Vasopressin V1a receptor [16] = target: T3, Vasopressin V1a receptor; test: Activity at human vasopressin V1a receptor expressed in CHO cells assessed as inhibition of agonist-induced inositol phosphate accumulation; type: functional, cell-based; outline: as §4
Target sequence in this assay (P37288 whole entry, looked up): as the sequence (P37288 whole entry) above

Vasopressin V2 receptor [17] = target: T4, Vasopressin V2 receptor; test: Activity at human vasopressin V2 receptor expressed in CHO cells assessed as inhibition of agonist-induced cAMP accumulation; type: functional, cell-based
[18] = target: T2, Oxytocin receptor (Homo sapiens); test: Activity at human oxytocin receptor expressed in CHO cells assessed as inositol phosphate accumulation; type: functional, cell-based; outline: as §2

T4 sequence (P30518 whole entry): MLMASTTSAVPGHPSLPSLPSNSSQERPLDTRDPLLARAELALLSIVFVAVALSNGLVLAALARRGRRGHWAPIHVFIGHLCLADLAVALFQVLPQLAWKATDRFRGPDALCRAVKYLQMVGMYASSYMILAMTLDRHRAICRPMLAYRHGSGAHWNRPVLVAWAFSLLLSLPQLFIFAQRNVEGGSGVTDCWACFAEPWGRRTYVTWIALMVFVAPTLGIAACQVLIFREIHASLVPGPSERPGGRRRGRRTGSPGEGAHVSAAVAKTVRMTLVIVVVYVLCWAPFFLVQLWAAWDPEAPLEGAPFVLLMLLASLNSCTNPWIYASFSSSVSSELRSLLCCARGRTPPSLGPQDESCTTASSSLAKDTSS

With `Cc1ccn(-c2ccc(C(=O)N3Cc4cccn4Cc4ccccc43)c(Cl)c2)n1` the Ki (Oxytocin receptor [1]; read-out: Ki) was 199 nM, the Activity [2] was “inactive” and the Kinact [3] was 488 nM. For the same compound, the EC50 (Oxytocin receptor [4]) was 125 nM, the Ki (Vasopressin V1a receptor [5]; read-out: Ki) was 344 nM and the Activity (Vasopressin V1a receptor [6]) was “inactive”. For the same compound, the Ki (Vasopressin V2 receptor [7]; read-out: Ki) was 50 nM, the Kact (Vasopressin V2 receptor [8]) was 9.5 nM and the Emax (Vasopressin V2 receptor [9]) was 75%. For the same compound, the EC50 (Vasopressin V1a receptor [10]) was 465 nM, the Activity (Vasopressin V1a receptor [11]) was 33% and the Activity (Vasopressin V2 receptor [12]) was “inactive”. For the same compound, the EC50 (Vasopressin V2 receptor [13]) was 39.9 nM.
With `CC(=O)NCc1ccc(C(=O)N2Cc3cnn(C)c3Nc3ccccc32)cc1C` the Ki (Oxytocin receptor [1]; read-out: Ki) was > 5000 nM, the Activity [14] was “inactive” and the Ki (Vasopressin V1a receptor [5]; read-out: Ki) was > 5000 nM. The Activity (Vasopressin V1a receptor [6]) was “inactive”, the Activity [15] was “inactive” and the Activity (Vasopressin V1a receptor [11]) was 27%.
In the case of `Cc1cc(C(=O)N2Cc3cnn(C)c3Nc3ccccc32)ccc1CNC(=O)N1CCCC1`, the Ki (Oxytocin receptor [1]; read-out: Ki) is reported as > 1000 nM, the Activity [14] is reported as “inactive” and the Ki (Vasopressin V1a receptor [5]; read-out: Ki) is reported as 167 nM. For the same compound, the Activity (Vasopressin V1a receptor [6]) was “inactive”, the Kinact (Vasopressin V1a receptor [16]) was 187 nM and the Ki (Vasopressin V2 receptor [7]; read-out: Ki) was > 1000 nM. The Emax (Vasopressin V2 receptor [9]) was 20%, the Activity [15] was 37% and the Kinact (Vasopressin V2 receptor [12]) was “inactive”.
In the case of `COc1cc(OC2CCN(C(C)=O)CC2)ccc1C(=O)N1CCC(N2C(=O)OCc3ccccc32)CC1`, the Ki (Oxytocin receptor [1]; cho) is reported as “Not Active”, the Activity [2] is reported as “inactive” and the EC50 (Oxytocin receptor [4]) is reported as 4.6 nM. For the same compound, the Ki (Vasopressin V1a receptor [5]; cho) was “Not Active”, the Activity (Vasopressin V1a receptor [6]) was “inactive” and the Ki (Vasopressin V2 receptor [7]; cho) was “Not Active”. The Activity (Vasopressin V2 receptor [9]) was “inactive”, the Kinact (Vasopressin V2 receptor [17]) was “inactive” and the EC50 (Vasopressin V1a receptor [10]) was 3200 nM. For the same compound, the Activity (Vasopressin V1a receptor [11]) was 18% and the EC50 (Vasopressin V2 receptor [13]) was 37000 nM.
Work on `Cc1ccn(-c2ccc(C(=O)N3Cc4cnn(C)c4Nc4ccccc43)cc2C)n1` yielded a Ki (Oxytocin receptor [1]; read-out: Ki) of 27.8 nM, a Kinact [3] of 14.8 nM and a Ki (Vasopressin V1a receptor [5]; read-out: Ki) of 18 nM. For the same compound, the Activity (Vasopressin V1a receptor [6]) was “inactive”, the Kinact (Vasopressin V1a receptor [16]) was 32.5 nM and the Ki (Vasopressin V2 receptor [7]; read-out: Ki) was 913 nM. For the same compound, the Activity (Vasopressin V2 receptor [9]) was “inactive” and the Kinact (Vasopressin V2 receptor [17]) was 253 nM.
With `Cc1ccn(-c2ccc(C(=O)N3Cc4cnn(C)c4Nc4ccccc43)c(Cl)c2)n1` the Ki (Oxytocin receptor [1]; read-out: Ki) was 17 nM, the Activity [18] was “inactive” and the Kinact [3] was 69 nM. For the same compound, the Ki (Vasopressin V1a receptor [5]; read-out: Ki) was 27 nM, the Activity (Vasopressin V1a receptor [6]) was “inactive” and the Kinact (Vasopressin V1a receptor [16]) was 13 nM. The Ki (Vasopressin V2 receptor [7]; read-out: Ki) was 29 nM, the Kact (Vasopressin V2 receptor [8]) was 8.4 nM and the Emax (Vasopressin V2 receptor [9]) was 94%. The Activity (Vasopressin V2 receptor [12]) was “inactive”.
`Cc1cc(C(=O)N2Cc3cnn(C)c3Nc3ccccc32)ccc1CNC(=O)N(C)C` was tested, and the Ki (Oxytocin receptor [1]; read-out: Ki) was > 5000 nM, the Activity [14] was “inactive” and the Ki (Vasopressin V1a receptor [5]; read-out: Ki) was 170 nM. The Activity (Vasopressin V1a receptor [6]) was “inactive”, the Kinact (Vasopressin V1a receptor [16]) was 134 nM and the Ki (Vasopressin V2 receptor [7]; read-out: Ki) was > 1000 nM. It also gave an Emax (Vasopressin V2 receptor [9]) of 16% and an Activity [15] of 30%.
